The source of these data is PMC6214802 (Molecular microbiology, 2018).

Where two headings read alike, the source gives them in different places.

Assay [1] addresses V. cholerae Aer2 PAS 1–2 [1–282] peptide (V. cholerae O1 JBK 70). Kind of assay: SEC.
The target in assay [2] is V. cholerae Aer2 PAS1 [38–157] peptide (V. cholerae O1 JBK 70). Description: SEC.
Assay [3] shares this target. Kind of assay: SEC. The source holds these as a separate data set.
Assay [4] concerns the target V. cholerae Aer2 PAS2 [165–282] peptide (V. cholerae O1 JBK 70). Description: SEC.
For assay [5] the target is unchanged. Description: SEC. This is another data set of the same source.
Assay [6] has as its target V. cholerae Aer2 PAS1 [1–164] peptide (V. cholerae O1 JBK 70). Description: SEC.
Assay [7] deals with VcAer2 PAS1 [38–157]. Description: O2 and CO titrations of purified PAS1 peptide. In kind it is binding, Vibrio cholerae. As to conditions: read-out: Kd(CO); PAS1 [38–157] peptide. The method in brief: (§1)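 PAS1 [38–157] or PAS2 [165–282] peptides came from E. coli BT3388 grown in LB Lennox with 0.5 µg ml−1 thiamine and 25 µg ml−1 ALA, induced with 600 µM IPTG and Ni-NTA purified. Heme-bound protein was quantified by pyridine hemochrome assay to standardize PAS-heme concentration. Kd(O2) and Kd(CO) were estimated by linear interpolation between unliganded Fe2+ and Fe2+-O2 or Fe2+-CO spectra. Averaged over 2–8 experiments, rounded to whole numbers.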

Assay [8] has as its system PaAer2/BT3388 cells. The conditions noted are these: PaAer2 in E. coli; ref Watts et al., 2011; cited from earlier work.
Assay [9] concerns the target PaPAS (Pseudomonas aeruginosa Aer2 PAS domain). The conditions noted are these: read-out: Kd(CO), ref Garcia et al., 2017; cited from earlier work.
In assay [10] the target is VcAer2 PAS2 [165–282]. Description: O2 and CO titrations of purified PAS2 peptide. In kind it is binding, Vibrio cholerae. As to conditions: read-out: Kd(CO); PAS2 [165–282] peptide. The method in brief:
as §1

The test system of assay [11] is PAS1 [38–157] mutant peptides. Kind of assay: Gas binding to purified PAS1 [38–157] mutant peptides. Also noted: species or system Vibrio cholerae.
For assay [12], the system named is VcAer2/BT3388 cells. Kind of assay: Behavioral assay. In kind it is cell-based, E. coli. As to conditions: full-length VcAer2; 200 µM or 1 mM IPTG; with or without 25 µg ml^−1 ALA. The method in brief: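 Full-length receptor expressed in chemoreceptorless E. coli BT3388 grown at 30 °C in tryptone broth with 0.5 µg ml−1 thiamine (± 25 µg ml−1 ALA). Induced at OD600 0.2–0.25 for 2 h with 200 µM or 1 mM IPTG. Gas perfusion chamber toggled between air (20.9% O2) and N2. For CO, 30 s N2 then 10 s CO (>99%). Percent tumbling scored for all motile cells per field at 800×. Repeated ≥2 times on ≥2 occasions.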

Assay [13] has as its system PAS2 [165–282] W276 mutant peptides. Description: Gas binding to purified PAS2 [165–282] W276 mutant peptides. On the set-up: species or system Vibrio cholerae. The conditions noted are these: PAS2 peptides containing W276C, L and V.
For assay [14], the target named is VcAer2 [165–678]. Description: O2 and CO titrations of purified VcAer2 [165–678]. In kind it is binding, Vibrio cholerae. As to conditions: read-out: Kd(CO). The method in brief: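 Truncated receptor was expressed in E. coli BT3388 in LB Lennox with 0.5 µg ml−1 thiamine and 25 µg ml−1 ALA, induced with 600 µM IPTG, then Ni-NTA purified. Heme content was assessed on 5 µM purified protein. Kd(O2) and Kd(CO) came from linear interpolation between unliganded Fe2+ and liganded (Fe2+-O2, Fe2+-CO) absorption spectra. Averaged over 2–8 experiments and rounded to whole numbers.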

On to “V. cholerae Aer2 PAS 1–2 [1–282] peptide (domain or fragment)”, for which, in [1], the stoichiometry N came out at 2.

In the case of “V. cholerae Aer2 PAS1 [38–157] peptide (domain or fragment)”, the stoichiometry N in [2] and in assay [3] was 2 throughout.

Regarding “V. cholerae Aer2 PAS2 [165–282] peptide (domain or fragment)”, the stoichiometry N in [4] and in assay [5] was 2 throughout.

For the compound “V. cholerae Aer2 PAS1 [1–164] peptide (domain or fragment)”, the stoichiometry N in assay [6] was found to be 2.

Take `[C-]#[O+]` [CO, carbon monoxide]: the Kd in assay [7] is 7 µM; in assay [9], 2 µM; in [10] it was 5 µM; in [14], 2 µM. The “cells tumbling in the presence of gas” value in [8] is ~ 98%. The “CO binding affinity relative to WT” value in assay [11] (PAS1-W151C, F, G, P, S, T and V) was “WT affinities”; in assay [11] (PAS1-W151L) it was “WT affinities”; in [11] (PAS1-Y119L) it was “WT O2 and CO affinities”. The CO binding entry in assay [11] (PAS1-Y119L/W151L) was “bound heme and CO”; in assay [13], “bound CO”. For the same compound, the “behavioral response to gas” value in [12] is reported as “did not respond”.
